Bioassay records as filed in PubChem.
SENP1 FRET inh = blocks the human SENP1 SUMO protease catalytic domain; Q9P0U3; recombinant SENP1 catalytic domain, CyPet-SUMO1-YPet FRET cleavage; inhibition, % at 10 µM; 360,000 compounds, 0.21% hits;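 active = inhibition at least 30% at 10 µM, raw YFP signal under a set limit, fluorescence ratio 0.5 to 1.5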
Target sequence (Q9P0U3 419-644 limits assumed): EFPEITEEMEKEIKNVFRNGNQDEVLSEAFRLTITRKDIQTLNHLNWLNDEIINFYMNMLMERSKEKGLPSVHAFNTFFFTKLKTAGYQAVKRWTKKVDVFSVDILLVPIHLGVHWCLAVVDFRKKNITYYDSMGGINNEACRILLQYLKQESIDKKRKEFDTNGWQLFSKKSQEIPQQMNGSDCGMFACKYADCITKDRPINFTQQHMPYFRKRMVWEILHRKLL
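Material: hSENP1 catalytic domain, recombinant; medium: Tris pH 8 with BME, BSA, NP40 and catalase; compound: single concentration of 10 µM compound, 0.5% DMSO final; technique: FRET read of cyan and yellow fluorescence; timing: 50 min enzyme reaction, room temperature, light-protected; reagent: SFCypet-SUMO1-SFYpet substrate at 25 nM; control set: no-enzyme low, enzyme-DMSO high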
SENP7 block = blocks the human protease SENP7; 330,000 compounds, 1.5% hits; AID 434973; inhibition, % at 5 µM; recombinant SENP7, Z-RLRGG-aminoluciferin luminescence, 40 min; Q9BQF6;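 active = inhibition above about 50% at the single test dose, limit read from the data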
Target sequence (Q9BQF6 706-1050 limits assumed): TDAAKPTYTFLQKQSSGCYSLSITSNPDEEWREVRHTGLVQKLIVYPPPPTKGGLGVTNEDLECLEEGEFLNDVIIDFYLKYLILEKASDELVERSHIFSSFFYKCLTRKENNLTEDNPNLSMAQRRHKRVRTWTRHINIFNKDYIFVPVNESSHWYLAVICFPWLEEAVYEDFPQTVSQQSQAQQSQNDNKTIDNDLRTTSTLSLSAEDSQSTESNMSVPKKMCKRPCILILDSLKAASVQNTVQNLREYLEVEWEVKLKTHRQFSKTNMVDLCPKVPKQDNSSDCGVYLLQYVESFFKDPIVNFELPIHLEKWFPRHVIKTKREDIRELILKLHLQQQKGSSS
SENP8 block-1 = SENP8 protease inhibition; Q96LD8; AID 2540; purified SENP8, Z-RLRGG-aminoluciferin cleavage, luminescence; inhibition, % at 10 µM; 330,000 compounds, 1.2% hits; in the data active = inhibition above about 50%
UCH37 inh = human UCH37 deubiquitinating enzyme inhibition. 330,000 compounds, 0.33% hits. purified proteasome/UCH37, Ub-AMC cleavage fluorescence. AID 588478. Q9Y5K5. inhibition, % (concentration not given with the values);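 active = mean inhibition over replicate wells above about 20%, limit read from the data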
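Reagent: Ub-AMC substrate; assay system: Proteasome-associated human UCH37 deubiquitinase; controls: no-proteasome and no-compound wells; read-out: % inhibition of Ub-AMC cleavage fluorescence; timing: 30 min preincubation with enzyme, 25 min cleavage at room temperature; signal: AMC fluorescence from Ub-AMC cleavage, excitation 355 nm, emission 460 nm; buffer or medium: Tris-HCl pH 7.4 plus ovalbumin, ATP-MgCl2, DTT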
SENP6 block = inhibitors of human SENP6 protease. inhibition, % at 10 µM. Recombinant SENP6 catalytic domain, aminoluciferin luminescence. AID 2599. 330,000 compounds, 1.8% hits. Q9GZR1;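 active = inhibition above about 50% at the single tested dose, limit read from the data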
SENP8 block-2 = inhibitors of human SENP8 protease | 360,000 compounds, 0.64% hits | Q96LD8 | recombinant SENP8, Nedd8 substrate fluorescence | inhibition, % at 20 µM; in the data active = inhibition mostly above about 40%, no sharp cut-off; inactive = mostly below about 27%
Hits are given with their value; - = inactive; . = not tested or not shown; ! = repeats disagree. Most compounds without a hit are left out; they make up all but 2.6% or so of the library.

SMILES | SENP1 FRET inh | SENP7 block | SENP8 block-1 | UCH37 inh | SENP6 block | SENP8 block-2
CC1=C(N2CC2)C(=O)C(CO)=C(N2CC2)C1=O | - | . | . | . | . | 63.1
NCCc1cc(O)c(O)cc1O | - | . | . | . | . | 36.0
CCCC(C)n1[nH]c(=O)c2c1NC(=O)CSC2c1ccc(OC)cc1 (stereo not drawn) | - | - | - | 20.4 | - | -
COC(=O)C1C2c3ccccc3OC1(C)N=c1sc(=Cc3cnn(C)c3)c(=O)n12 (stereo not drawn) | . | . | . | - | . | .
CCOc1ccc2nc(N=Nc3c(O)[nH]c(=O)[nH]c3=O)sc2c1 | - | - | - | - | - | 44.9
O=C1NC(=O)N(Cc2ccc(F)cc2)C(=O)/C1=C\c1ccc([N+](=O)[O-])s1 | - | - | - | . | - | 50.4
COc1ccc(N2C(=O)NC(=O)/C(=C/c3ccc([N+](=O)[O-])s3)C2=O)cc1 | - | - | - | - | - | 69.2
Cc1cc(C)cc(N2C(=O)/C(=C\c3ccc(N4CCN(C)CC4)o3)C(=O)NC2=S)c1 | 75.7 | - | - | 23.6 | - | -
CCN1/C(=C\C=C\C2=[N+](CC)c3ccccc3C2(C)C)C(C)(C)c2ccccc21 | 64.1 | - | - | - | - | -
CC(=O)O[C@@H]1C=C[C@](C)(O)C[C@@H](C)CC=C[C@H]2[C@H](O)[C@@](C)(O)[C@@H](C)[C@H]3[C@H](Cc4ccccc4)NC(=O)[C@@]312 | . | . | . | - | . | .
CCn1nc(-c2cccs2)nc2c(=O)n(C)c(=O)nc1-2 | 44.4 | . | . | 95.2 | . | 80.5
C#C[C@@]1(O)CCC2C3CCC4=CC(=NOCC(=O)NC(C(=O)O)C(C)O)CC[C@]4(C)C3CC[C@@]21C (stereo partly drawn) | . | . | . | - | . | .
Cc1cc(O)c2c(c1)C(=O)C13C(=C2O)C(=O)[C@H]2[C@@H](O)[C@@H]1[C@H]1[C@H](O)[C@@H]3C(=O)C3=C(O)c4c(O)cc(C)cc4C(=O)C312 (stereo partly drawn) | - | - | - | 28.3 | - | -
COC1C(C)OC(OC2CC(C)(O)Cc3cc4c(c(O)c32)C(=O)c2c(O)cc3c(c2C4=O)OC2OC3(C)C(O)C(N(C)C)C2O)C(OC)C1(C)OC (stereo not drawn) | - | . | . | . | . | 41.0
O=C(NN=CC1C(=O)NC(=S)N(c2ccccc2)C1=O)c1cc(Br)c(O)c(Br)c1 (stereo not drawn) | . | . | . | - | . | .
CN1C(=O)C(=Cc2ccc(N3CCCCC3)o2)C(=O)N(C)C1=S | 88.2 | - | - | . | - | 43.2
CCCOc1ccccc1C1SCC(=O)Nc2c1c(=O)[nH]n2C(C)CCC (stereo not drawn) | - | - | - | - | - | -
CN1C(=O)C(=Cc2ccc(SC3CCCCC3)o2)C(=O)N(C)C1=O | - | - | - | - | - | -
CNC(=O)ON=C(N)Cc1csc2ccccc12 | . | . | . | - | . | .
COc1ccc(C(=O)N2CCC3(CC2)OCCO3)cc1 | - | - | - | - | - | -
O=C1NC(=O)C(=Cc2ccc(N3CCN(C(=O)c4ccccc4)CC3)c([N+](=O)[O-])c2)C(=O)N1 | - | - | - | - | - | 41.0
CCOC(=O)c1sc(N=Nc2c(O)[nH]c(=O)[nH]c2=O)c(C(=O)OCC)c1C | . | - | - | - | - | .
CCN(CC)c1ccc(/C=C/[N+](=O)[O-])cc1 | 32.2 | - | - | - | - | -
O=C(CSC1c2ccccc2-c2ccccc21)NN=Cc1ccc(C(=O)O)cc1 | . | . | . | - | . | .
O=C(CSC1c2ccccc2-c2ccccc21)NN=Cc1ccccc1C(=O)O | . | . | . | - | . | .
SMILES | SENP1 FRET inh | SENP7 block | SENP8 block-1 | UCH37 inh | SENP6 block | SENP8 block-2
O=C1NC(=O)N(c2ccc3c(c2)OCO3)C(=O)/C1=C/c1ccc(N2CCCCC2)o1 | - | - | - | - | - | -
COc1ccc(C(=O)ON=C(C(N)=O)P(=O)(OC(C)C)OC(C)C)cc1 | . | . | . | - | . | .
COC(=O)C1=C(c2cc3ccccc3o2)C[C@@H]2CC[C@H]1N2C(=O)NCCO | - | - | - | 26.9 | - | -
CCCNC(=O)N1[C@H]2CC[C@@H]1C(C(=O)OC)=C(c1cc3ccccc3o1)C2 | - | - | - | - | - | -
Oc1ccc2c3c1O[C@H]1[C@@H](O)CC[C@@]4(O)[C@@H](C2)N(CC2CCC2)CC[C@]314 | 32.8! | - | - | - | - | -
CC(=O)c1ccc2c(c1)C1C(Cl)C(Sc3ccccc3[N+](=O)[O-])CC1C(C(=O)O)N2 (stereo not drawn) | - | . | . | - | . | 77.7
COc1cccc(N2C(=O)NC(=O)/C(=C/c3ccc([N+](=O)[O-])s3)C2=O)c1 | - | - | - | . | - | 47.5
CC[n+]1c(-c2ccccc2)c2cc(N)ccc2c2ccc(N)cc21 | - | . | . | . | . | 96.9
COc1ccc2c(c1)CC1(CN2C)C(=O)NC(=O)N(CCc2ccccc2)C1=O (stereo not drawn) | - | - | - | - | - | -
COP(=O)(OC)C(C=O)=NNc1ccc([N+](=O)[O-])cc1 | . | . | . | 20.2 | . | .
CN(CN=C(N)N[N+](=O)[O-])S(=O)(=O)c1ccccc1 | . | . | . | - | . | .
COc1c(C=C2C(=O)NC(=O)NC2=O)c(CCN(C)C(=O)c2ccccc2)cc2c1OCO2 | - | - | - | - | - | 44.1
CCC12CN3CCN(CC(C3)C1=NNC(=O)c1ccncc1)C2 | . | . | . | - | . | .
COc1ccc(CN2C(=O)NC(=O)/C(=C/c3ccc([N+](=O)[O-])s3)C2=O)cc1 | - | - | - | . | - | 42.9
Cc1cc(C)n(-c2ccc(NN=C(C#N)C#N)cc2)n1 | - | 89.7 | 90.0 | - | 91.8 | -
CCOc1ccc(-n2c(-c3cccs3)nc3ccccc3c2=O)cc1 | - | - | - | - | - | -
COc1cc(C=NNP(=S)(c2ccccc2)c2ccccc2)ccc1O | . | . | . | - | . | .
CC1CCCC=CC2CC(O)CC2C(O)C=CC(=O)O1 (stereo not drawn) | . | . | . | - | . | .
COc1cc(C=NNC(=O)CN2CC(c3ccccc3)CC2=O)ccc1OC(=O)N(C)C (stereo not drawn) | . | . | . | - | . | .
CC(C)(C)NC(=S)N=C(N)N[N+](=O)[O-] | . | . | . | - | . | .
CC1=C[C@@H](C)CC=C[C@H]2[C@@H]3O[C@]3(C)[C@@H](C)[C@H]3[C@H](Cc4c[nH]c5ccccc45)NC(=O)[C@]32C(=O)C=CC(=O)[C@@H]1O | . | . | . | - | . | .
CCN(CC)c1ccc(C=C2C(=O)N(C)C(=S)N(C)C2=O)o1 | 87.0 | - | - | - | - | -
COC(=O)Cn1cc(C=C2C(=O)NC(=O)NC2=O)c2ccccc21 | - | - | - | . | - | -
O=[N+]([O-])c1ccc(NC2CCCC2)c2ccncc12 | - | - | - | - | - | 47.1
COc1ccccc1N1C(=O)NC(=O)/C(=C/c2ccc([N+](=O)[O-])s2)C1=O | . | - | - | - | - | .
COc1ccc(N2C(=O)NC(=O)/C(=C\c3ccc([N+](=O)[O-])s3)C2=O)cc1 | - | - | - | - | - | 44.2
CC12CN3CCN(CC(C3)C1=NNC(N)=O)C2 | . | . | . | - | . | .
CC1=CC2C=C(C)C(C)C3C(CC(C)C)NC(=O)C23C(=O)C=CC(O)C(O)CC1 (stereo not drawn) | . | . | . | - | . | .
COC(=O)C1=C(c2ccc(F)cc2F)C[C@@H]2CC[C@H]1N2C(=O)NCCNC(C)=O | - | - | - | 24.6 | - | -
